Assay outcomes: PubChem, The Scripps Research Institute Molecular Screening Center
Only some compounds are listed: those with a hit (about 3.1% of all), similar ones and a draw of the others.
GPR7 antag = blocks human GPR7 receptor signaling; P48145; GPR7-expressing cells, fluorescence antagonist assay; inhibition, % at 4.4 µM; 1.1% of 290,000 active; in the data active means inhibition above about 16%, passing the limit was not always enough;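 further: cells stimulated with the agonist NPW; 0% = agonist with vehicle and 100% = vehicle without agonist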
Target sequence (P48145 whole entry, looked up): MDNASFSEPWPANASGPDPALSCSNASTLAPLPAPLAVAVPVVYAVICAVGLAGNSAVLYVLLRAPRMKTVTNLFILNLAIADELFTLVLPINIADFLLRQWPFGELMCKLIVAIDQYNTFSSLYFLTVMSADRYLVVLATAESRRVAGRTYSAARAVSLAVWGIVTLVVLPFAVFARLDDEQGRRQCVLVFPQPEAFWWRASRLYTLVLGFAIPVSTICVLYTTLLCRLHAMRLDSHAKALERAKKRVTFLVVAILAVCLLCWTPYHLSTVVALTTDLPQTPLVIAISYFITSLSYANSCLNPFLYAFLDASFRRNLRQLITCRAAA
OX1R antag-1 = blocks the human orexin 1 receptor | O43613 | OX1R-expressing cells, FRET antagonist read-out | inhibition, % at 6.6 µM | 1.8% of 330,000 active | AID 485270; in the data active means inhibition mostly above about 38%, no sharp cut-off; inactive means mostly below about 40%;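 further: 0% = agonist challenge alone and 100% = reference antagonist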
GalR3 antagonist = human GalR3 antagonism | O60755 | HEK293 GalR3-CNG cAMP membrane potential fluorescence; galR3 body fused to GalR1 C-terminus | inhibition, % at 3 µM | 0.44% of 360,000 active | AID 651719;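 active means inhibition above the screen-wide average plus 3 SD, cut at about 13% in these data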;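 further: forskolin and galanin both at EC90 stimulate the cells; cAMP rise reported by CNG channel membrane potential dye signal; 0% = forskolin plus galanin with DMSO and 100% = forskolin alone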
Target sequence (O60755 1-299 limits assumed): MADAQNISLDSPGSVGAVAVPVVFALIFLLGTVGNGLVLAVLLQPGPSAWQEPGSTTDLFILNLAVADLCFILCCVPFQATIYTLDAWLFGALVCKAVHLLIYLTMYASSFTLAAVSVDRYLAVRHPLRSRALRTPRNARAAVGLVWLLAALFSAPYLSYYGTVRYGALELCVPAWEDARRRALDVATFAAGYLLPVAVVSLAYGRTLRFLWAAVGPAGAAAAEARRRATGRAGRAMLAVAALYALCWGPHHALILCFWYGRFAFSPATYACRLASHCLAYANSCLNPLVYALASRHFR
OX1R antag-2 = antagonists of human orexin 1 receptor. O43613. CHO/OX1R cells, Fluo-8 calcium fluorescence, orexin A. inhibition, % at 5 µM. 0.43% of 330,000 active;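 active means inhibition above its plate's threshold, mean inhibition of all tested compounds on the plate plus 3 SD, cut at about 37% in these data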;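 further: 0% = orexin A challenge wells and 100% = SB-334867-A antagonist wells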
CHO parental Ca = counter-screen for OX1R antagonists: effect in parental CHO cells. inhibition, % at 5.6 µM. parental CHO-K1, ATP-induced calcium, Fluo-8 fluorescence. AID 463079. 0.63% of 330,000 active;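 active means inhibition above that plate's mean sample inhibition plus 3 SD, cut at about 26% in these data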;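 further: 0% = ATP-challenged DMSO wells and 100% = DMSO wells without ATP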
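Assay system: untransfected parental CHO cell line. Also added: ATP agonist challenge. Dosing: one dose, 5.6 µM nominal. Measured by: Fluo-8 fluorescence. Read-out: % inhibition. Benchmarks: ATP wells versus no-ATP DMSO wells. Repeats: no replicates.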
OX1R HTRF conf = confirmation of human orexin 1 receptor antagonists, HTRF format; shares compounds with OX1R antag-1; OX1R-expressing cells, HTRF antagonist assay; inhibition, % at 6.6 µM; 49% of 1,800 active; AID 492964; in the data active means inhibition above about 55%;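 further: CHO cells expressing OX1R stimulated with orexin A at about EC80; 0% = agonist challenge alone and 100% = reference antagonist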
CHO-K1 HTRF = counter-screen for OX1R antagonists: effect in parental CHO-K1 cells; shares compounds with OX1R antag-1; HTRF counterscreen; inhibition, % at 6.6 µM; 48% of 1,800 active; AID 493232; in the data active means inhibition above about 17%;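 further: 0% = agonist challenge with vehicle and 100% = vehicle alone without agonist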
* marks the source's active call; other numbers are inactive results; / = not tested or not shown; + = active, no number.

SMILES	GPR7 antag	OX1R antag-1	GalR3 antagonist	OX1R antag-2	CHO parental Ca	OX1R HTRF conf	CHO-K1 HTRF
COc1ccc(-n2nc3cc(C)c(N)c(Br)c3n2)cc1	26	92*	0	28	-17	41	6
COc1cc(C(C)=O)ccc1OCC(=O)NCCCn1nc(C)cc1C	/	1	-8	-9	-11	/	/
O=S(=O)(NCCCc1ccccc1)c1cccc2nsnc12	-12	27	-1	2	-13	/	/
CC1Cc2ccccc2N1C(=O)CCS(=O)(=O)c1cccc2nonc12 (stereo unspecified)	-5	85*	0	-12	-20	53	23*
O=C1C=C(Nc2ccc(O)cc2)C(=O)c2ccccc21	2	79*	-5	-14	-9	32	25*
O=C(CSc1ncnc2sc3c(c12)CCCC3)N1CCC(c2noc3ccc(F)cc23)CC1	-9	6	-8	-15	-8	/	/
Cc1c(C(=O)Nc2nccs2)oc2c(Cl)cccc12	/	77*	-4	-4	-16	67*	14
C/C(=N\Nc1nnc2c3ccccc3n(C)c2n1)c1ccc(C)o1	-9	93*	3	0	-13	96*	17*
Cc1[nH]c2ccc(C(=O)NCCCN3CCOCC3)cc2c1C	-18	11	3	-9	-1	/	/
CC(Oc1ccc(Cl)cc1)C(=O)Nc1cccc(S(=O)(=O)N2CCCC2)c1 (stereo unspecified)	/	/	-7	/	/	/	/
COc1ccc2nc(COC(=O)c3ccco3)c(C(C)=O)[n+]([O-])c2c1	-2	125*	-5	-6	-28	32	35*
O=C(CCCN1C(=O)c2cccc3cccc(c23)C1=O)NC1CCS(=O)(=O)C1 (stereo unspecified)	-7	85*	-4	-21	-5	42	50*
O=C(NCCCCC(NC(=O)c1ccc([N+](=O)[O-])cc1)C(=O)O)c1ccc([N+](=O)[O-])cc1 (stereo unspecified)	-5	137*	-4	-12	-12	37	58*
CC(=O)N(C)C1=C(O)c2ccccc2C(=O)C1=O	-5	83*	-3	-7	-2	51	94*
CCOC(=O)Cn1nnc(-c2ccc([N+](=O)[O-])cc2)n1	-4	96*	2	6	11	37	32*
CCN(CC)C1=NS(=O)(=O)c2cc([N+](=O)[O-])ccc21	-3	+	-8	-12	1	48	97*
CCOC(=O)/C(C(=Nc1ccccc1)Nc1ccccc1)=C(\C)O	-11	0	-9	-35	-26	/	/
O=C(NCc1ccco1)Nc1ccc2nsnc2c1	-4	96*	2	-15	-3	25	1
CCC1(c2ccccc2)NC(=O)N(CC(=O)Nc2cc(S(=O)(=O)N3CCCCCC3)ccc2OC)C1=O (stereo unspecified)	/	29	-6	18	27	/	/
C=CCn1cc(/C=C/c2cc[n+](C)cc2)c2ccccc21	-16	87*	-10	8	0	33	33*
Cc1cn(CC(=O)NCCc2c[nH]c3ccccc23)c(=O)[nH]c1=O	/	/	4	/	/	/	/
COCCn1c(=N)c(C(=O)NCc2ccco2)cc2c(=O)n3ccccc3nc21	-9	167*	-2	-35	-16	54	72*
c1ccc(-c2cnc(-c3ccccc3)nn2)cc1	/	26	1	10	-6	/	/
O=C(Nc1ccc2nc3n(c(=O)c2c1)CCCCC3)C(=O)N1CCN(c2ccccc2)CC1	1	5	/	-30	-18	/	/
Cc1ccnc(NC(=O)c2ccc(S(=O)(=O)N3CCCCCC3)cc2)c1	/	31	-4	-21	-16	/	/
SMILES	GPR7 antag	OX1R antag-1	GalR3 antagonist	OX1R antag-2	CHO parental Ca	OX1R HTRF conf	CHO-K1 HTRF
OC1CCC(NC(=S)Nc2ccc(SC(F)F)cc2)CC1 (stereo unspecified)	3	11	-6	5	20	/	/
CSc1ccc(S(=O)(=O)N2c3ccccc3CC2C)cc1 (stereo unspecified)	-10	29	-2	-16	10	/	/
COc1ccccc1CNC(=O)C(=O)NCCC1CCCCN1S(=O)(=O)c1ccc(C)cc1 (stereo unspecified)	/	34	-7	-16	2	/	/
CCOC(=O)c1cccc(NC(=O)CCCn2c(=O)c3cccn3c3cccnc32)c1	-3	80*	-7	-9	-23	80*	8
CCSc1nc2ccccc2n1CCC(=O)O	-1	16	-1	-1	-1	/	/
COc1cc(/C=C2\SC(=S)N(NS(=O)(=O)c3ccccc3)C2=O)cc(OC)c1OC	-16	36	2	-28	-28	/	/
O=C1c2ccccc2C(=O)c2[nH]c(=O)[nH]c21	-11	82*	-11	-14	-7	71*	109*
C[C@]12Cc3ccccc3C1CC1=N[C@@H](c3ccc(C(F)(F)F)cc3)O[C@@]13C[C@@H]2C(=O)N3C1CCN(Cc2ccccc2)CC1 (stereo partly specified)	/	/	-7	/	/	/	/
CC(=O)N(C1=C(N2CCOCC2)C(=O)c2ccccc2C1=O)c1ccc(C(=O)O)cc1	-7	125*	-7	-9	-10	98*	86*
O=S(=O)(Nc1nc2ccccc2nc1NCc1ccco1)c1ccc(F)cc1	-13	171*	-6	-27	-12	18	3
C#CCOc1ccccc1C(=O)NNc1ccc([N+](=O)[O-])cc1[N+](=O)[O-]	/	/	-7	/	/	/	/
Cc1cccc(NC(=O)C(C)Sc2ncnc3sccc23)c1 (stereo unspecified)	/	/	-6	/	/	/	/
N/C(=N\OC(=O)c1ccc(Cl)c([N+](=O)[O-])c1)c1ccccn1	-5	114*	-10	3	11	51	58*
CC1(C)CC[C@]2(CO)CC[C@]3(C)C(=CCC4[C@@]5(C)CC[C@H](O)[C@@](C)(CO)C5CC[C@]43C)[C@@H]2C1 (stereo partly specified)	/	5	-5	-40	-41	/	/
O=c1nc(-c2ccccc2)cn[nH]1	-9	148*	-2	-11	5	38	37*
N#CCCn1c(O)c(N=NC(=O)CNC(=O)c2cccs2)c2ccccc21	-8	93*	-2	-22	-8	38	50*
NC(=O)N=Nc1c(O)[nH]c2ccc([N+](=O)[O-])cc12	4	102*	3	-19	-7	45	63*
Cc1cccn2c(=O)c3cc(C#N)c(=O)n(-c4c(C)n(C)n(-c5ccccc5)c4=O)c3nc12	-9	147*	4	-19	3	53	55*
CC(C)N(C(=O)Nc1ccc2nsnc2c1)C(C)C	-18	143*	-7	-15	-15	31	31*
O=C(Nc1cccc(O)c1)N1CCOCC1	-9	14	-3	-10	10	/	/
O=C(O)c1ccc(N2C(=O)/C(=C/C=C/c3ccccc3)SC2=S)cc1	-5	13	-2	1	3	/	/
O=C(c1cccs1)N1CCN(c2nc3ccccc3s2)CC1	-4	87*	-3	-19	-12	22	2
